Assay results: ChEMBL document CHEMBL1926552, “Design and synthesis of simplified taxol analogs based on the T-Taxol bioactive conformation” (Bioorg Med Chem, 2011)
Values after ≈ are worked out from the molar mass of the structure shown. Active and inactive are the calls of the source. No cut-off for these calls is given here.

Key:
Bos taurus [1] = species: Bos taurus; assay: Induction of bovine brain beta-tubulin polymerization at 60 uM using DAPI staining-based by fluorescence assay relative to control
Method in brief: (§1)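 Bovine brain tubulin was loaded with 5 mM GDP in PME buffer (100 mM Pipes, 1 mM MgSO4, 2 mM EGTA, pH 6.9), then gel-filtered into PMED (PME plus 0.1 mM GDP). Tubulin (8 µM, just below critical concentration) with 10 µM DAPI was equilibrated at 37 °C. Ligand (8 or 60 µM) in DMSO (10% v/v final) was added to start the reaction. Fluorescence (ex 360, em 450 nm) was read to steady state against a DMSO-only control.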

Bos taurus [2] = species: Bos taurus; assay: Induction of bovine brain alpha-tubulin assembly assessed as prevention of temperature-induced microtubule disassembly at 60 uM at 4 degC by absorption spectrophotometric analysis relative to control
Method in brief: (§2)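 Bovine brain tubulin, 15 µM final, in PMEG buffer (100 mM Pipes, 1 mM MgSO4, 2 mM EGTA, 1 mM GTP, pH 6.9), equilibrated to 37 °C and baseline recorded. Ligand (15 or 60 µM) added, and assembly followed as light scattering at OD 350 nm. The sample was then cooled to 4 °C to follow disassembly. DMSO was 10% v/v final; the control had tubulin plus DMSO only.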

Bos taurus [3] = species: Bos taurus; assay: Induction of bovine brain alpha-tubulin polymerization at 60 uM using DAPI staining-based by fluorescence assay relative to control; method in brief: as §1
Bos taurus [4] = species: Bos taurus; assay: Induction of bovine brain beta-tubulin assembly assessed as increase in formed microtubule concentration at 60 uM at 37 degC by absorption spectrophotometric analysis relative to control; method in brief: as §2
Bos taurus [5] = species: Bos taurus; assay: Induction of bovine brain beta-tubulin assembly assessed as prevention of temperature-induced microtubule disassembly at 60 uM at 4 degC by absorption spectrophotometric analysis relative to control; method in brief: as §2
A2780 = assay: Antiproliferative activity against human A2780 cells after 2 days by alamar blue assay; assay type: functional, cell-based; settings: A2780, 48 h
[6] = Solubility of the compound in buffer containing 10% DMSO; assay type: physicochemical
Bos taurus [7] = species: Bos taurus; assay: Induction of bovine brain alpha-tubulin assembly assessed as increase in formed microtubule concentration at 60 uM at 37 degC by absorption spectrophotometric analysis relative to control; method in brief: as §2
Bos taurus [8] = species: Bos taurus; assay: Induction of bovine brain beta-tubulin assembly assessed as increase in formed microtubule concentration at 15 uM at 37 degC by absorption spectrophotometric analysis relative to control; method in brief: as §2
Bos taurus [9] = species: Bos taurus; assay: Induction of bovine brain alpha-tubulin assembly assessed as increase in formed microtubule concentration at 15 uM at 37 degC by absorption spectrophotometric analysis relative to control; method in brief: as §2
Bos taurus [10] = species: Bos taurus; assay: Induction of bovine brain alpha-tubulin polymerization at 8 uM using DAPI staining-based by fluorescence assay relative to control; method in brief: as §1
Bos taurus [11] = species: Bos taurus; assay: Induction of bovine brain beta-tubulin assembly assessed as prevention of temperature-induced microtubule disassembly at 15 uM at 4 degC by absorption spectrophotometric analysis relative to control; method in brief: as §2
Bos taurus [12] = species: Bos taurus; assay: Induction of bovine brain beta-tubulin polymerization at 8 uM using DAPI staining-based by fluorescence assay relative to control; method in brief: as §1
Bos taurus [13] = species: Bos taurus; assay: Induction of bovine brain alpha-tubulin assembly assessed as prevention of temperature-induced microtubule disassembly at 15 uM at 4 degC by absorption spectrophotometric analysis relative to control; method in brief: as §2

Structure (SMILES)	Activity (Bos taurus [1])	Activity (Bos taurus [2])	Activity (Bos taurus [3])	Activity (Bos taurus [4])	Activity (Bos taurus [5])	IC50 (A2780) [µM]	solubility [6] [µM]	Activity (Bos taurus [7])	Activity (Bos taurus [8])	Activity (Bos taurus [9])	Activity (Bos taurus [10])	Activity (Bos taurus [11])	Activity (Bos taurus [12])	Activity (Bos taurus [13])
C=CCOc1ccccc1[C@H](NC(=O)c1ccccc1)[C@@H](O)C(=O)O[C@H]1C[C@H]2[C@@H](OC(=O)c3ccccc3)c3c(cccc3OCC=C)CN2C1	inactive	Active	inactive	Active	Active	8.3	60 (≈ 41.3 µg/mL)	Active						
O=C(N[C@H]1c2ccccc2C/C=C/COc2cccc3c2[C@H](OC(=O)c2ccccc2)[C@@H]2C[C@@H](CN2C3)OC(=O)[C@@H]1O)c1ccccc1	inactive	Active	inactive	Active	Active	4	60 (≈ 38.7 µg/mL)	Active						
O=C(N[C@H]1c2ccccc2OC/C=C/COc2cccc3c2[C@H](OC(=O)c2ccccc2)[C@@H]2C[C@@H](CN2C3)OC(=O)[C@@H]1O)c1ccccc1	inactive	Active	inactive	Active	Active	4.1	60 (≈ 39.6 µg/mL)	Active						
C=CCOc1cccc2c1[C@@H](OC(=O)c1ccccc1)[C@@H]1C[C@H](OC(=O)[C@H](O)[C@@H](NC(=O)c3ccccc3)c3ccccc3CC=C)CN1C2	inactive	Active	inactive	Active	Active	23.8	60 (≈ 40.4 µg/mL)	Active						
CC(=O)O[C@H]1C(=O)[C@@]2(C)[C@H]([C@H](OC(=O)c3ccccc3)[C@]3(O)C[C@H](OC(=O)[C@H](O)[C@@H](NC(=O)c4ccccc4)c4ccccc4)C(C)=C1C3(C)C)[C@]1(OC(C)=O)CO[C@@H]1C[C@@H]2O									Active	Active	inactive	Active	inactive	Active
O=C(N[C@H]1c2ccccc2C/C=C/COc2cccc3c2[C@@H](OC(=O)c2ccccc2)[C@@H]2C[C@@H](CN2C3)OC(=O)[C@@H]1O)c1ccccc1	inactive	Active	inactive	Active	Active	5.1	60 (≈ 38.7 µg/mL)	Active						
C=CCCOc1ccccc1[C@H](NC(=O)c1ccccc1)[C@@H](O)C(=O)O[C@H]1C[C@H]2[C@@H](OC(=O)c3ccccc3)c3c(cccc3OCC=C)CN2C1	inactive	Active	inactive	Active	Active	5.8	60 (≈ 42.2 µg/mL)	Active						
C=CCOc1cccc2c1[C@H](OC(=O)c1ccccc1)[C@@H]1C[C@H](OC(=O)[C@H](O)[C@@H](NC(=O)c3ccccc3)c3ccccc3CC=C)CN1C2	inactive	Active	inactive	Active	Active	4.7	60 (≈ 40.4 µg/mL)	Active						
O=C(N[C@H]1c2ccccc2OCC/C=C/COc2cccc3c2[C@H](OC(=O)c2ccccc2)[C@@H]2C[C@@H](CN2C3)OC(=O)[C@@H]1O)c1ccccc1	inactive	Active	inactive	Active	Active	4.5	60 (≈ 40.5 µg/mL)	Active						
